From ChEMBL document CHEMBL4513216, “Probing the Open Global Health Chemical Diversity Library for Multistage-Active Starting Points for Next-Generation Antimalarials” (ACS Infect Dis, 2020) come the findings set out here.

A short description of the data set: Toxicity liver stage against HepG2, at 10uM. Further details: test concentration 10 uM, cell line HepG2-A16-CD81EGFP. The format is cell-based. The conditions noted are these: human, HepG2-A16-CD81EGFP cells; read-out: INHIBITION
In a few lines: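 Uninfected HepG2-A16-CD81EGFP cells, 3 × 10^3 per well, 1536-well, plated on prespotted compound at 10 μM final, parasite-free screening media added to match infected plates; puromycin 10 μM positive, DMSO 0.5% negative; run in parallel with 48 h PbLuc assay at 37 °C, 5% CO2; viability by CellTiter-Glo luminescence, normalized to controls.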
In the case of `CCN1CCC2(CC1)CC(NC(=O)c1csnn1)c1ccccc1O2` (stereo not given), the cytotoxicity at 10 µM was -116%.

As to `O=C(NCc1ccc2c(c1)CCCO2)c1ccc(C2CCNC2)cc1` (stereo not given), the cytotoxicity at 10 µM was -11.5%.

As to `Cc1noc(C(C)C)c1C(=O)NCC(c1cccc(F)c1)N(C)C` (stereo not given), the cytotoxicity at 10 µM is -7.46%.

Turning to `CN1CCCC2(C1)CN(C(=O)C1CCCCC1)CCO2` (stereo not given), the cytotoxicity at 10 µM amounted to 0.994%.

Take `c1ccc(CN2CCCC(Cn3cncn3)C2)nc1` (stereo not given): the cytotoxicity at 10 µM was -9.93%.

Consider `Cc1ccc(C(=O)N(C2CC2)C2CC(=O)NC2=O)cc1F` (stereo not given), for which the cytotoxicity at 10 µM was -7.33%.

On to `CC(C(=O)NCCOc1ccc(F)cc1)n1cncn1` (stereo not given), for which the cytotoxicity at 10 µM was -1.46%.

In the case of `CC(C)N1CCC2(C=C(C(=O)NC3CC3)c3ccccc32)CC1`, the cytotoxicity at 10 µM came out at 1.29%.

On to `O=C(CN1CCN(c2ccc3nncn3n2)CC1)NC1CCCC1`, for which the cytotoxicity at 10 µM was -33.9%.

For the compound `CN(C)c1ccnc(N2CCC(NCCOc3ccccc3)CC2)n1`, the cytotoxicity at 10 µM was -4.99%.

On to `COc1cc(-c2cccc3c2OC(CN)C3)ccc1O` (stereo not given), for which the cytotoxicity at 10 µM is -51.9%.

For `CCc1nc(C)c(C(=O)NCCNc2ncccc2C#N)s1`, the cytotoxicity at 10 µM was -8.54%.

With `Cc1noc([C@@H]2C[C@H]3CN(CC4CCOCC4)C[C@H]3O2)n1`, the cytotoxicity at 10 µM is -137%.

On to `Cc1cc(C)n(CC(=O)NC2CCCCNC2=O)n1` (stereo not given), for which the cytotoxicity at 10 µM was -14.7%.

Take `CN(Cc1ccc(-n2cccn2)cc1)c1cc(N)nc(N)n1`: the cytotoxicity at 10 µM worked out at 86.7%.

In the case of `Cc1nn(C)c(N(C)C)c1CNCCC(=O)NC1CCCC1`, the cytotoxicity at 10 µM was -3.37%.

In the case of `COCCn1c2c(ccc1=O)CC(N)CC2` (stereo not given), the cytotoxicity at 10 µM is 9.77%.

On to `CN(C)Cc1cncc2c1CCN(Cc1cnn(C)c1)C2`, for which the cytotoxicity at 10 µM is 4.13%.

Turning to `Clc1ccc2cccnc2c1CN1CCCC(Cn2cncn2)C1` (stereo not given), the cytotoxicity at 10 µM came to 8.38%.

Regarding `CC(=O)N1CC2(CCNCC2)c2cc(Cl)ccc21`, the cytotoxicity at 10 µM is -0.655%.

Turning to `CN(C)C(CNCc1nc(-c2ccsc2)no1)c1ccco1` (stereo not given), the cytotoxicity at 10 µM is 10.2%.

On to `CCNC(=O)[C@@H]1C[C@@H](N)CN1C(=O)c1cc2ccccc2[nH]1`, for which the cytotoxicity at 10 µM is -9.6%.

As for `O=C1CCC2(CCC(NCc3ccsc3)CC2)N1Cc1ccccc1` (stereo not given), the cytotoxicity at 10 µM turned out to be 3.79%.

In the case of `Cn1cnnc1SCC(=O)N1C[C@@H]2CC[C@H]1CN(Cc1cccnc1)C2`, the cytotoxicity at 10 µM was -2.82%.

On to `N#Cc1cccnc1OC1CCNCC1`, for which the cytotoxicity at 10 µM is -8.99%.

Regarding `Cc1nc(-c2ccncc2)ncc1C(C)NC(=O)C1=NN(C)C(=O)CC1` (stereo not given), the cytotoxicity at 10 µM is -0.205%.

In the case of `Cc1cc(C)n(CC2CN(CCc3ccncc3)CCO2)n1` (stereo not given), the cytotoxicity at 10 µM amounted to 0.347%.

For `O=C(N1CCCO1)[C@@]12CCO[C@@H]1CCN(Cc1ccccc1)C2`, the cytotoxicity at 10 µM was -13.6%.

On to `NC(=O)C1CCN(C(=O)CCn2c(C(F)(F)F)cc3cccnc32)CC1`, for which the cytotoxicity at 10 µM was -23.7%.

As for `Cn1cc(CNC2CCc3c(ccc(=O)n3Cc3cccnc3)C2)cn1` (stereo not given), the cytotoxicity at 10 µM was -108%.

In the case of `Cc1ccccc1C(=O)N1C[C@@H]2C[C@@H](C)O[C@@H]2C1`, the cytotoxicity at 10 µM is 0.995%.

Turning to `COc1ccc(CN2CCC3(CC2)NC(=O)CC3c2cnn(C)c2)cc1` (stereo not given), the cytotoxicity at 10 µM worked out at 0.424%.

Regarding `COC(=O)C1CCCN1C(=O)c1cc(CC(C)C)no1` (stereo not given), the cytotoxicity at 10 µM is 14%.

As for `CC(=O)NCCC1CCCCN1S(=O)(=O)c1ccc2ccccc2c1` (stereo not given), the cytotoxicity at 10 µM was -125%.

As for `CC1(C)CN(CC(F)(F)F)CCN1CC(N)=O`, the cytotoxicity at 10 µM was found to be 9.92%.

For `CCc1nc(CN2CCN(C(=O)C3(C#N)CCCC3)CC2)cs1`, the cytotoxicity at 10 µM stood at 0.38%.

In the case of `COCCN1CCC2(CCCN(C(=O)c3ccoc3C)C2)C1=O` (stereo not given), the cytotoxicity at 10 µM worked out at 0.369%.

Turning to `Cc1ccc(OC2(C(=O)O)CCN(C(=O)c3cccs3)CC2)cn1`, the cytotoxicity at 10 µM came to 0.92%.

On to `CC(=O)Nc1ccc2nc(-c3nccn3CCCN(C)C)ccc2c1`, for which the cytotoxicity at 10 µM was -6.07%.

Consider `c1csc(-c2noc(CCCN3CCCC3Cn3cccn3)n2)c1` (stereo not given), for which the cytotoxicity at 10 µM is -7.47%.
